Reference: article PMC9597438 (Journal of Ginseng Research, 2022)

Columns and labels:
[1] = system: HIF-1α transcriptional activity in Hep3B cells; experiment: HRE luciferase reporter assay; assay type: cell-based, human
In short: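 Hep3B cells at 60–80% confluence were transfected with an HRE-luciferase plasmid (legend adds pRL-CMV) using Lipofectamine 2000 for 24 h. They were reseeded at 5×10^4/well for 24 h, then treated under hypoxia (1% O₂, 5% CO₂, 94% N₂, 37 °C) at final 0.3–30 µM, triplicate wells. Treatment ran 12–16 h per methods, 24 h per legend. Cells were lysed 1 h and luminescence read.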

[2] = system: Hep3B cells; experiment: Cytotoxic; assay type: cell-based, human; details: 24 h, concentrations as high as 30 μM
In short: (§1)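 Hep3B cells in DMEM/10% FBS (5×10^4/well) adhered for 12 h under normoxia. They were exposed for 24 h to final 0.3, 1, 3, 10 and 30 µM, triplicate wells per level. MTT was added for 4 h in the dark, formazan was dissolved in DMSO with 10 min shaking, and absorbance was read at 492 nm. Mean ± SD, n = 3.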

[3] = system: HIF-1α protein expression in HeLa cells; experiment: Western blotting of HIF-1α in HeLa cells; assay type: cell-based, human; details: 1% O2, 12 h, 3, 10, 30 μM, nuclear extract
In short: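 HeLa cells were held 12 h under normoxia or hypoxia (1% O₂) with 3, 10 or 30 µM. Nuclear extracts were quantified by BCA, and 30 µg per lane was resolved by SDS-PAGE and transferred to PVDF. Membranes were blocked in 5% nonfat milk, probed with anti-HIF-1α overnight at 4 °C, then secondary for 2 h, and detected by chemiluminescence. Three independent experiments.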

[4] = system: HIF-1β expression in HeLa cells; experiment: Western blotting of HIF-1β in HeLa cells; assay type: cell-based, human; details: hypoxia, 12 h, whole-cell lysates
In short: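 HeLa cells were held 12 h under normoxia or hypoxia (1% O₂) at the indicated concentrations. Whole-cell lysates were run on SDS-PAGE, transferred to PVDF and blocked in 5% milk. Anti-HIF-1β ran overnight at 4 °C, secondary 2 h, chemiluminescent detection. Three independent experiments.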

[5] = system: VEGF protein expression in HeLa cells; experiment: Western blotting of VEGF in HeLa cells; assay type: cell-based, human; details: hypoxia, 12 h
In short: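 After 12 h incubation under normoxia or hypoxia (1% O₂) at the indicated concentrations, HeLa cell protein was quantified by BCA and separated by SDS-PAGE onto PVDF. Blots were blocked in 5% milk and probed for VEGF overnight at 4 °C, then secondary 2 h, with chemiluminescent detection. Three independent experiments.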

[6] = system: nuclear accumulation of HIF-1α in HeLa cells; experiment: Immunofluorescence staining of HIF-1α; assay type: cell-based, human; details: 1% O2, 12 h, 30 μM
In short: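 HeLa cells (1×10^4/well) adhered for 24 h and were held under normoxia or hypoxia (1% O₂) for 12 h with or without 30 µM. Processing: 4% paraformaldehyde at room temperature for 30 min, 0.2% Triton X-100, 5% BSA block for 30 min. Anti-HIF-1α ran overnight at 4 °C, secondary 30 min at room temperature, DAPI 30 min. Imaged by fluorescence microscopy at 400×.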

[7] = system: HeLa cells; experiment: Colony formation assay; assay type: cell-based, human; details: HeLa cells, 3, 10, 30 μM, 10 days
In short: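 HeLa cells (1×10^3/well, 6-well) were plated for 12 h and given fresh medium with 3, 10 or 30 µM. They grew 10 days until colonies were visible, then were fixed in 10% formaldehyde, stained with 1% crystal violet, washed in PBS and air-dried.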

[8] = system: HeLa cells; experiment: EdU labeling and immunofluorescence; assay type: cell-based, human; details: HeLa cells, 3, 10, 30 μM, 12 h
In short: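 HeLa cells (5×10^4/well) were plated for 24 h and treated with 3, 10 or 30 µM for 12 h. EdU was pulsed for 1 h. Cells were fixed in 4% paraformaldehyde for 30 min, permeabilised in 0.5% Triton X-100 for 10 min and reacted in 1× Apollo cocktail for 30 min. Nuclei were counterstained with Hoechst 33342 and imaged by fluorescence microscopy.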

[9] = system: HeLa cells; experiment: Apoptosis assay; assay type: cell-based, human
In short: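 HeLa cells (5×10^5/well) adhered for 24 h, then were exposed to 3, 10 or 30 µM for 24 h per methods; the legend gives 12 h under hypoxia. Cells were washed twice in PBS and taken into binding buffer (10 mM HEPES pH 7.4, 140 mM NaCl, 2.5 mM CaCl₂). They were stained with Annexin V-FITC and 2 µg/mL propidium iodide, 15 min, 37 °C, dark, then read by flow cytometry.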

[10] = system: Bax expression in HeLa cells; experiment: Western blotting of Bax in HeLa cells; assay type: cell-based, human; details: HeLa cells, 3, 10, 30 μM, 12 h, vs control group
In short: (§2)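 HeLa cells were treated with or without 3, 10 or 30 µM for 12 h. Whole-cell extracts were separated by SDS-PAGE, transferred to PVDF and blocked in 5% nonfat milk. Blots were probed overnight at 4 °C for the named protein (Bax, Bcl-2, MMP-9 or cleaved caspase-3), then secondary for 2 h, with chemiluminescent detection. Three independent experiments.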

[11] = system: Bcl-2 expression in HeLa cells; experiment: Western blotting of Bcl-2 in HeLa cells; assay type: cell-based, human; details: HeLa cells, 3, 10, 30 μM, 12 h, vs control group
In short: as §2

[12] = system: cleaved caspase-3 expression in HeLa cells; experiment: Western blotting of cleaved caspase-3 in HeLa cells; assay type: cell-based, human; details: HeLa cells, 3, 10, 30 μM, 12 h, concentration-dependent
In short: as §2

[13] = system: HeLa cells; experiment: Cell migration assay; assay type: cell-based, human; details: 3, 10, 30 μM, 12 h, vs control group
In short: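 Scratch assay: HeLa cells (1×10^5/well) adhered for 24 h, were scratched with a sterile pipette tip, washed three times in PBS and switched to serum-free medium. Cells got 3, 10 or 30 µM for 12 h. The same fields were imaged at 200×, and migration was scored as final versus initial gap width.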

[14] = system: HeLa cells; experiment: Transwell invasion assay; assay type: cell-based, human; details: HeLa cells, 3, 10, 30 μM, vs control
In short: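 Matrigel-coated Transwell inserts were loaded with HeLa cells pretreated with or without 3, 10 or 30 µM, in serum-free DMEM in the upper chamber; the legend gives 12 h exposure. The lower chamber held DMEM with 10% FBS. After 24 h invasion at 37 °C, cells on the lower side were fixed in 4% paraformaldehyde, stained with 0.1% crystal violet and photographed at 200×.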

[15] = system: MMP-9 expression in HeLa cells; experiment: Western blotting of MMP-9 in HeLa cells; assay type: cell-based, human; details: 10 μM, 12 h
In short: as §2

[16] = system: HeLa cervical cancer xenograft; experiment: In vivo antitumor activity, HeLa cervical cancer xenograft; design: species or system athymic Nu/Nu nude mice; details: nude mice with HeLa tumors, ip, vs control, p < 0.001
[17] = Cytotoxic; assay type: cell-based, human; details: human, Hep3B cells
In short: as §1

Row | Compound | transcriptional activity of HIF-1α (HRE-mediated reporter gene expression) ([1]; hypoxia (1% oxygen), from 0.3 μM upward) | efficacy (HIF-1α transcription inhibition) relative to 20(R)-panaxotriol ([1]; ratio of IC50 values) | cell viability (MTT) [2] | HIF-1α protein content [3] | expression level of HIF-1β [4] | VEGF protein expression levels [5] | HIF-1α expression in the nucleus [6] | colony formation of cells [7] | number of EdU-positive cells [8] | percentage of total apoptotic (early and late) cells ([9]; 3 μM) | percentage of total apoptotic (early and late) cells ([9]; 10 μM) | percentage of total apoptotic (early and late) cells ([9]; 30 μM) | expression levels of Bax [10] | levels of Bcl-2 [11] | expression levels of cleaved caspase-3 [12] | migration of HeLa cells (scratch assay) [13] | number of tumor cells that crossed the transwell chamber (invasion) [14] | expression levels of MMP-9 [15] | tumor volume [16] | IC50 at 24 h [17]
1 | CC(C)(C)OC(=O)NCC(=O)OC1CCC2(C)C(C(O)CC3(C)C2CC(O)C2C(C4(C)CCCC(C)(C)O4)CCC23C)C1(C)C (centres unmarked) [A11, 6,12-dihydroxy-4,4,8,10,14-pentamethyl-17-(2,6,6-trimethyltetrahydro-2H-pyran-2-yl)hexadecahydro-1H-cyclopenta[a]phenanthren-3-yl (tert-butoxycarbonyl)glycinate] | dose-dependent inhibited | more than 100 times | no adverse effects on cell viability | dose-dependently reduced | almost no influence | dose-dependent decrease | not detected | apparently inhibited | concentration-dependently suppressed | 5.2% | 14.0% | 24.2% | increased | decreased | significantly increased | decreased | significantly reduced | significantly reduced | significantly inhibit | –
2 | CC1(C)CCCC(C)(C2CCC3(C)C2C(O)CC2C4(C)CCC(OC(=O)[C@@H](N)Cc5c[nH]c6ccccc56)C(C)(C)C4C(O)CC23C)O1 (some centres unmarked) [A13, 6,12-dihydroxy-4,4,8,10,14-pentamethyl-17-(2,6,6-trimethyltetrahydro-2H-pyran-2-yl)hexadecahydro-1H-cyclopenta[a]phenanthren-3-yl tryptophanate] | – | – | – | – | – | – | – | – | – | – | – | – | – | – | – | – | – | – | – | 6.99 µM
